TRPC6 act: mouse TRPC6 channel activation; Q61143; HEK293-TRPC6 membrane potential dye fluorescence; active compounds read high; B-score at 10 µM; hit rate 0.13% among 310,000;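 active = B-score of the integrated fluorescence ratio above library mean plus 3 SD, and starting fluorescence ratio within library mean plus 5 SD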;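 also: higher score means more depolarization so channel activation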
TRPC4 agonist: TRPC4 (mouse) channel activation; B-score at 10 µM; AID 2237; hit rate 0.49% among 310,000; HEK293 TRPC4beta/mu-opioid, Fluo4 calcium fluorescence; active compounds read high;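 active = B-score above 5 SD of library B-scores, and initial fluorescence ratio not above library mean plus 5 SD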;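 also: positive B-score marks a calcium rise read as TRPC4 activation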
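System – HEK293 cells stably co-expressing mouse TRPC4beta and mu-opioid receptor · Signal – Fluo4 calcium-sensitive dye fluorescence, kinetic, 1 Hz baseline · Benchmarks – buffer (low) and maximal DAMGO (high) · Read-out – B score of integrated fluorescence ratio per well · Incubation – dye loading 45 min room temperature, 110 s kinetic read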
Kir21 inh: blocks the mouse Kir2.1 inward-rectifier potassium channel; P35561; HEK293-Kir2.1, FluxOR thallium flux fluorescence; active compounds read low; B-score at 10 µM; hit rate 0.85% among 310,000;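 active = fluorescence ratio B-score at or below minus 3 SD of library scores, with starting-brightness B-score within 2 SD, cut at about -4.2 in these data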;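 also: channel flux triggered by added potassium and thallium sulfate stimulus; B-score of peak minus minimum fluorescence over baseline after thallium stimulus; more negative B-score means stronger Kir2.1 block with less thallium influx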
Target sequence (P35561 whole entry, looked up): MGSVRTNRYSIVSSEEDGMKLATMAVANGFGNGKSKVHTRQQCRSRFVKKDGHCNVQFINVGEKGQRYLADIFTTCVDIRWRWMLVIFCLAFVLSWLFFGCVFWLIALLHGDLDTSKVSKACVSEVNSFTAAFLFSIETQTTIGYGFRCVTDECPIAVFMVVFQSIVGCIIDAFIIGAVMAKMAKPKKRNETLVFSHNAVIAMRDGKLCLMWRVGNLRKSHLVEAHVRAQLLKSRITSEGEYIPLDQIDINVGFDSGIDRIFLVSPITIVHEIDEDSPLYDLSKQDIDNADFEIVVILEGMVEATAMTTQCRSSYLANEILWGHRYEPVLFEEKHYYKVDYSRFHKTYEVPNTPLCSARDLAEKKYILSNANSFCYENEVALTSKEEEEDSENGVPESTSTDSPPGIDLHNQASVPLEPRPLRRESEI
TRPC4 inh: inhibitors of mouse TRPC4 channel. AID 2247. hit rate 0.39% among 300,000. B-score at 10 µM. HEK293 TRPC4beta/mu-opioid, DAMGO-evoked Fluo4 calcium flux; active compounds read low. Q9QUQ5;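 active = B-score over 3 SD under the library average, no early fluorescence shift, positive overall ratio signal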
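Material: HEK293 cells with stable TRPC4beta plus mu-opioid receptor expression / Probe or stimulus: DAMGO in two steps, submaximal then maximal / Compound: single concentration per test compound / Technique: kinetic Fluo4 fluorescence imaging of calcium influx / Read-out: per-well B score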
TRPC4 PAM: TRPC4 (mouse) allosteric potentiation | Q9QUQ5 | HEK293 TRPC4beta/mu-opioid, DAMGO EC20, Fluo-4 Ca2+ flux; active compounds read high | B-score at 10 µM | hit rate 0.42% among 310,000 | AID 2227;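 active = B-score of calcium response area above 5 SD of library B-scores, with initial fluorescence ratio within 5 SD of library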;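 also: B-score of integrated fluorescence ratio over time as area under calcium response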
TRPC6 inh: inhibitors of mouse TRPC6 channel; Q61143; HEK293-TRPC6, membrane potential dye, ACh-evoked depolarization; active compounds read low; B-score at 10 µM; hit rate 1.1% among 310,000; AID 2553;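 active = B-score under library mean minus 3 SD, initial fluorescence not abnormally high, positive integrated signal ratio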;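 also: B-score derived from integrated fluorescence ratio over the kinetic read; more negative B-score means stronger inhibition of depolarization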
An asterisk follows results filed as active; i = inactive. An excerpt weighted towards active compounds, which were near 2.9% of everything screened.

SMILES	TRPC6 act	TRPC4 agonist	Kir21 inh	TRPC4 inh	TRPC4 PAM	TRPC6 inh
Cc1cc(NC(=O)c2cc(-c3cccs3)nc3ccccc23)no1	i	i	0.79	-6*	i	i
CCOC(=O)C1(Cc2cccc(OC)c2)CCN(Cc2ccc(OC)c(O)c2)CC1	i	i	-1.4	-8*	i	i
CC(C)CCn1c(N2CCN(c3cccc(Cl)c3)CC2)nc2c1c(=O)[nH]c(=O)n2C	i	i	0.1	i	16*	i
CSCC[C@H](NC(=O)Nc1ccc(OC(F)(F)F)cc1)C(=O)O	i	i	-0.14	i	i	i
c1ccc(NC2=Nc3cccc4cccc2c34)cc1	i	i	-0.15	i	i	i
CCOc1ccc(CN2CCN(Cc3cccn3-c3nccs3)CC2CCO)cc1 (stereo not given)	i	i	-0.99	i	i	i
COc1ccc(C(CCNCc2ccc(OC)c(OC)c2)c2ccc(F)cc2)cc1 (stereo not given)	i	i	-4.5*	i	i	i
N#Cc1cnn(-c2ccccc2)c1NC(=O)CN1CCN(c2ccccc2)CC1	i	i	-0.12	i	i	i
Cn1cccc1C(=O)NC1CCCCC1	i	i	0.91	i	i	i
O=[N+]([O-])c1ccccc1NC1CCN(Cc2ccccc2)CC1	i	i	-7*	i	i	i
CCSc1nc2c(c(=O)n1Cc1ccccc1)SC(C)C2 (stereo not given)	i	i	-0.99	-6*	i	i
O=C(NC(C(=O)N/N=C/c1cccnc1)c1n[nH]c(=O)c2ccccc12)c1ccccc1 (stereo not given)	i	53*	-2.1	i	i	i
CCCCN(C(=O)c1cc(S(=O)(=O)N2CCCCCC2)ccc1OC)c1c(N)n(CCC)c(=O)[nH]c1=O	i	i	1.2	i	i	i
CN(c1ccccc1)S(=O)(=O)c1cccc(NC(=O)c2cc(=O)c3ccccc3o2)c1	i	i	-0.23	i	i	i
COc1ccc(Br)cc1CN1CCCC(C(=O)N2CCCCCC2)C1 (stereo not given)	i	i	-1.8	-6*	i	i
Cc1ccc2c(c1)C1CN(C)CCC1N2C(=S)NC(=O)c1ccc(Br)cc1 (stereo not given)	i	i	0.01	i	17*	i
C/C(CC(=O)N(C(C)C)C(C)C)=N\NC(=O)COc1ccc(Cl)cc1Cl	i	i	0.19	-6*	i	i
Cc1ccccc1N1C(=O)c2ccccc2C1O (stereo not given)	i	i	-0.23	i	i	i
COc1ccc(OCC(O)CNC(=O)Nc2cccc3ccccc23)cc1 (stereo not given)	i	i	0.15	i	i	i
CCOC(=O)c1oc2ccc(OC)cc2c1NC(=O)CN1CCN(C)CC1	i	88*	-0.12	i	i	i
Cc1nnc2sc(-c3ccncc3)nn12	i	i	0.06	i	i	i
CCn1c(SCC(=O)NNC(=O)c2ccc(OC)cc2)nnc1-c1ccco1	i	i	-0.06	i	i	i
COc1ccccc1C1(CCNC(C)c2cccs2)CCOC(C(C)C)C1 (stereo not given)	i	77*	-8.9*	i	i	i
O=C1CCc2cc(S(=O)(=O)N3CCCCC3)cc3c2N1CC3	i	i	-0.65	i	i	i
CCCc1c(C(=O)N/N=C/c2ccco2)nnn1-c1nonc1N	i	i	1.9	i	i	i
SMILES	TRPC6 act	TRPC4 agonist	Kir21 inh	TRPC4 inh	TRPC4 PAM	TRPC6 inh
CC(C)CN(C(=O)COC(=O)COc1ccc2ccccc2c1)c1c(N)n(Cc2ccccc2)c(=O)[nH]c1=O	i	i	-0.02	i	16*	i
CCC(=O)c1ccccc1OCCCN1CCC(Cc2ccccc2)CC1	i	i	-5.4*	i	i	-6.5*
COc1ccc(C(=O)C2CCCN(Cc3ccc4nonc4c3)C2)cc1OC (stereo not given)	i	i	-0.01	i	i	i
CCn1cnc2cc(NCc3ccncc3)ccc21	i	i	0.22	i	i	i
Nc1nonc1C(=O)NCCN=Cc1cc(Cc2ccccc2)cc(Br)c1O	i	i	0.32	i	i	i
COc1ccc(Br)cc1/C(C)=N/NC1=NCCN1	i	i	-1.5	i	i	i
CC1(C)CC(=O)C(C=NCCN2CCN(C(=O)CCl)CC2)=C(O)C1	i	i	0.23	i	34*	i
COc1ccccc1NC(=O)CC1COc2ccccc2O1 (stereo not given)	i	i	-0.76	i	i	i
CCc1ccc(OCCOCC(O)CN2CCN(Cc3ccc(Cl)cc3)CC2)cc1 (stereo not given)	i	i	-9.1*	i	i	i
CCc1ccc(C(=O)c2cnc3ccc(OC)cc3c2N2CCN(CC)CC2)cc1	i	230*	-1	i	i	i
CCOC(=O)C1CCN(c2cc3c(cc2NC(=O)c2cc(OC)ccc2Br)n(C)c(=O)n3C)CC1	i	i	0.79	i	12*	i
CC1(C)CC(=O)C(C=NCCN2CCN(C3CC(=O)N(c4cccc(Br)c4)C3=O)CC2)=C(O)C1 (stereo not given)	i	i	-0.21	i	29*	i
O=C(NNC(=S)NC(=O)C12CC3CC(CC(C3)C1)C2)c1ccncc1	i	169*	0.04	i	i	i
Cc1ccc2nc(N(CCCN(C)C)C(=O)CCc3ccccc3)sc2c1	i	i	-5.6*	i	i	i
O=C(CC1S/C(=N/N=C/c2ccco2)NC1=O)Nc1cccc(Cl)c1Cl (stereo not given)	i	i	-0.17	i	i	i
CN(C)CCNc1c2c(nc3nnnn13)CCCC2	i	44*	-0.03	i	i	i
O=C1/C(=C/c2ccncc2)SC(=S)N1Cc1ccccc1	i	i	0.66	i	12*	i
O=C1c2ccccc2C(=O)c2c1cccc2N1CCOCC1	i	i	1.1	i	i	i
O/N=C/c1cn(-c2ccccc2)nc1-c1ccc2c(c1)OCCO2	i	i	-0.39	i	24*	i
COc1cccc(C2CNC3(CCCC(C)C3)c3[nH]c4ccccc4c32)c1OC (stereo not given)	i	i	-4.5*	i	i	i
